Assays:
[1] = system: A2780/Adr (drug resistant); test: Fluorometric microculture cytotoxicity assay; assay type: cell-based, human; settings: for IC50 ratio (resistant vs sensitive cells): A2780/Adr vs A2780; for IC50: 72 h, A2780/Adr (drug resistant) ovarian carcinoma
Summary of the method: (§1)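 FMCA with cells seeded into plates pre-loaded with compound and stored at −20°C or −80°C. Seeding was 1,000–2,500 (384-well) or 5,000–10,000 (96-well) cells/well. Culture media: RPMI 1640 for CCRF-CEM, A2780, A2780/Adr, BXPC-3, U-937 and RPMI 8226; McCoy's for HT29 and HCT116. After 72 h, plates were washed and given fluorescein diacetate buffer for 45 min, then fluorescence was read. Survival index = (treated − blank)/(control − blank); IC50 taken from curves.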

[2] = system: developing blood vessels of chick embryo; test: Ex ovo chicken embryo chorioallantoic membrane; assay type: in vivo; settings: for effect on blood vessel growth and integrity: 10 nM, vs DMSO vehicle; for growth of the blood vessels (change in relative surface area) / vascular integrity (discontinuity of the vessels): 50 nM, 24 and 48 h posttreatment, vs controls
Summary of the method: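 Fertilized eggs incubated at 37.5°C and 60% humidity, then opened into 10 cm dishes on day 4. Two days later a 5 mm filter paper carrying test compound (10, 50, 200 nM), reference vascular disrupting agent or DMSO was laid on the CAM between two main vessels. Eggs were incubated 2 more days and photographed at 0, 24 and 48 h. Read-outs: relative surface area of vessels touching the paper, and disruption index (intact segments >10 mm).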

[3] = system: panel of eight cancer cell lines; test: FMCA, range over the panel of cancer cell lines; assay type: cell-based, human; settings: read-out: IC50, range over cell lines
Summary of the method: as §1

OvCar-8 cells = test: Time-lapse mitotic index and cell death index in OC cell lines; assay type: cell-based, human; settings: OvCar-8, 12.5 nM
Summary of the method: (§2)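 Ovarian OvCar-8, OvCar-4 and CaOv-3 cells were time-lapse filmed for 3 days, starting immediately after adding 12.5 nM test compound, 12.5 nM paclitaxel or vehicle alone. Mitotic index and cell death index were scored from the films at 12, 24, 48 and 72 h.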

HCT116 cells = test: Live cell microscopy; assay type: cell-based, human; settings: HCT116, 50 nM, 30 cells
Summary of the method: (§3)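 HCT116, HCT8 and MCF10A cells were given 50 nM test compound or a reference tubulin agent and imaged on an IncuCyte immediately and for 3 days, at 1 h intervals, in three replicates. Growth curves used mean confluence from six images per time point. Mitotic duration and mitotic fate were scored from time-lapse films: 10 cells per well, 30 cells per condition.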

CaOv-3 cells = test: Time-lapse mitotic index and cell death index in OC cell lines; assay type: cell-based, human; settings: CaOv-3, 12.5 nM
Summary of the method: as §2

MCF10A cells = test: Live cell microscopy; assay type: cell-based, human; settings: 50 nM, 30 cells
Summary of the method: as §3

[4] = Plasma levels in the maximal tolerated dose study; assay type: in vivo, NMRI nu/nu female mice
Summary of the method: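 In the maximal tolerated dose study, female NMRI nu/nu mice received test compound PO at 10, 20 or 40 mg/kg. Plasma concentrations were measured 1 and 4 h after dosing.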

[5] = system: cocultures of endothelial colony forming cells (ECFCs) and adipocyte derived stem cells (ADSCs); test: Vascular tube formation assay, neoangiogenic; assay type: cell-based, human; settings: 4.6 nM–10 µM, VEGF 20 ng/mL coapplied on day 0
Summary of the method: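 Cocultures of GFP-labelled endothelial colony forming cells and adipocyte-derived stem cells (StemKit). Compounds were co-applied with VEGF (20 ng/mL) on day 0 to follow cord formation. Fluorescent and phase-contrast images (10×) were taken every 6 h for up to 8 days. Cord length (mm/mm2) and branch points were analysed from 3–6 separate samples per condition.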

HCT8 cells = test: Live cell microscopy; assay type: cell-based, human; settings: HCT8, 50 nM, 30 cells
Summary of the method: as §3

A2780 xenograft = test: Human OC cell xenograft study; assay type: in vivo, NMRI nu/nu female nude mice
bovine tubulin protein = test: In vitro tubulin polymerization assay; assay type: biochemical; settings: cell-free, 60 min
Summary of the method: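 Commercial kit using bovine tubulin, cell-free. The test compound was tested at 1.0–10 µM. Vincristine and paclitaxel at 3.0 µM served as inhibition and stabilization controls. Compounds were dissolved in DMSO and diluted in sterile water to at most 0.1% DMSO, which was the solvent control. Polymerization was followed by a fluorescent reporter incorporated into microtubules and read continuously at 360/450 nm for 60 min.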

Caco-2 cell monolayers = test: Caco-2 permeability assay; assay type: in vitro ADME, human
Summary of the method: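 Caco-2 monolayers grown to confluence on collagen-coated polycarbonate transwell membranes. Buffer was HBSS with 10 mM HEPES and 15 mM glucose, pH 7.4; the receiver side also held 1% BSA. 5 μM test compound was dosed apically (A-to-B) or basolaterally (B-to-A) at 37°C, 5% CO2. Donor and receiver were sampled at 120 min, in duplicate. Co-applied Lucifer yellow checked integrity. High permeability: Papp A-to-B ≥1.0×10−6 cm/s.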

[6] = system: HCT116, HCT8 and MCF10A cells; assay type: cell-based, human
Summary of the method: as §3

OvCar-4 cells = test: Time-lapse mitotic index and cell death index in OC cell lines; assay type: cell-based, human
[7] = system: cocultures of endothelial colony forming cells (ECFCs) and adipocyte derived stem cells (ADSCs); test: Vascular tube formation assay, disruption of established cords; assay type: cell-based, human
Summary of the method: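 Cocultures of GFP-labelled endothelial colony forming cells and adipocyte-derived stem cells were stimulated with VEGF (20 ng/mL) to form cords. Compounds were added to the established cords at 96 h. Images were taken every 6 h and scored for relative cord length and branch points. pIC50 came from a four-parameter logistic fit of area-under-curve data between 96 and 186 h.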

For `CCC[C@H](Nc1nc(-c2ccc(NC(=O)NCC)c(OC)c2)ncc1C)c1cccnc1` [CYT997, lexibulin], the “IC50 ratio (resistant vs sensitive cells)” value (from here on “IC50 ratio”) [1] was 3.35 and the IC50 ([1]; Homo sapiens, A2780 ADR) was 183 nM.
For `COc1ccc(/C=C\c2cc(OC)c(OC)c(OC)c2)cc1O` [Combretastatin A4, reference compound], the “effect on blood vessel growth and integrity” value [2] was “ineffective”, the “growth of the blood vessels (change in relative surface area)” value [2] was “significantly suppressed” and the “vascular integrity (discontinuity of the vessels)” value [2] was “significantly suppressed”.
For `COc1ccc2[nH]cc(CCNc3nccc(Nc4cccc5c4ccn5C)n3)c2c1` [NOV202], the IC50 [3] was 2.3 to 12 nM, the “mitotic index (MI)” value (OvCar-8 cells; 12 h) was 27.0%±4.0% and the “cell death index (CDI)” value (OvCar-8 cells; 24 h) was 29.0%±9.0%. The “cell death index (CDI)” value (OvCar-8 cells; 48 h) was 31.0%±10.5%, the “cell death index (CDI)” value (OvCar-8 cells; 72 h) was 30.0%±2.3% and the IC50 [1] was 2.3 nM. The “IC50 ratio” value [1] was 0.96, the “average duration of mitosis” value (HCT116 cells) was 26.2 ± 7.1 h and the “mitotic index (MI)” value (CaOv-3 cells; 12 h) was 12.7%±2.5%. The “cell death index (CDI)” value (CaOv-3 cells; 24 h) was 46.0%±1.7%, the “cell death index (CDI)” value (CaOv-3 cells; 48 h) was 68.7%±4.2% and the “cell death index (CDI)” value (CaOv-3 cells; 72 h) was 77.0%±4.6%. For the same molecule, the “effect on blood vessel growth and integrity” value [2] was “ineffective”, the “growth of the blood vessels (change in relative surface area)” value [2] was “significantly suppressed” and the “vascular integrity (discontinuity of the vessels)” value [2] was “significantly suppressed”. The “average duration of mitosis” value (MCF10A cells) was 16.4 ± 5.2 h, the plasma concentration ([4]; PO 10 mg/kg, 1 h post-dosing) was 21 nM and the plasma concentration ([4]; PO 10 mg/kg, 4 h post-dosing) was 17 nM. For the same molecule, the plasma concentration ([4]; PO 20 mg/kg, 1 h post-dosing) was 54 nM, the plasma concentration ([4]; PO 20 mg/kg, 4 h post-dosing) was 29 nM and the plasma concentration ([4]; PO 40 mg/kg, 1 h post-dosing) was 309 nM. For the same molecule, the plasma concentration ([4]; PO 40 mg/kg, 4 h post-dosing) was 76 nM, the “VEGF-induced cord (tube) formation” value [5] was “completely inhibit tube formation” and the “average duration of mitosis” value (HCT8 cells) was 11.8 ± 3.1 h. The “effect on tumor volume” value (A2780 xenograft; PO 40 mg/kg, 5 days on/2 days off, comparable to paclitaxel 24 mg/kg IV) was “clear antitumor effect”, the “tolerability by body weight measurements” value (A2780 xenograft; PO 10, 20, 40 mg/kg during the treatment) was “well tolerated” and the “effect on tubulin polymerization” value (bovine tubulin protein; 1.0 µM) was “slowed down the rate of the polymerization, but could not suppress it”. The “effect on tubulin polymerization” value (bovine tubulin protein; 3.0 µM) was “suppress tubulin heterodimer polymerization”, the “effect on tubulin polymerization” value (bovine tubulin protein; 10 µM) was “block the polymerization almost completely” and the Efflux ratio (Caco-2 cell monolayers; bi-directional Caco-2) was 1.0. The Efflux substrate (Caco-2 cell monolayers; significant efflux: efflux ratio >3.0 and Papp B-to-A ≥1.0×10^−6 cm/s) was “no significant efflux”, the “cell population growth (cell confluency)” value ([6]; 50 nM, filmed for 3 days) was “strong growth suppression” and the “effect on interphase and mitotic microtubule networks” value ([6]; 15–50 nM, data not shown) was “markedly disrupted or completely wiped out”. For the same molecule, the “mitotic index (MI)” value (OvCar-4 cells; OvCar-4, 12.5 nM, 12 h) was 24.0%±9.5%, the “cell death index (CDI)” value (OvCar-4 cells; OvCar-4, 12.5 nM, 24 h) was 13.7%±1.5% and the “cell death index (CDI)” value (OvCar-4 cells; OvCar-4, 12.5 nM, 48 h) was 16.3%±2.1%. For the same molecule, the “cell death index (CDI)” value (OvCar-4 cells; OvCar-4, 12.5 nM, 72 h) was 12.0%±1.0%, the “cell death index (CDI)” value (OvCar-4 cells; OvCar-4, 50 nM, 24 h) was 28.7%±6.8% and the “cell death index (CDI)” value (OvCar-4 cells; OvCar-4, 50 nM, 48 h) was 48.3%±10.7%. For the same molecule, the “cell death index (CDI)” value (OvCar-4 cells; OvCar-4, 50 nM, 72 h) was 59.3%±13.2% and the “pIC50, disruption of VEGF stimulated established cords” value ([7]; four-parameter logistic fit of AUC between 96 and 186 h, VEGF 20 ng/mL) was 8.3.
In the case of `CC(=O)O[C@H]1C(=O)[C@@]2(C)[C@H]([C@H](OC(=O)c3ccccc3)[C@]3(O)C[C@H](OC(=O)[C@H](O)[C@@H](NC(=O)c4ccccc4)c4ccccc4)C(C)=C1C3(C)C)[C@]1(OC(C)=O)CO[C@@H]1C[C@@H]2O` [PTX, paclitaxel], the “IC50 ratio” value [1] is reported as 3,115, the IC50 ([1]; Homo sapiens, A2780 ADR) is reported as 810 nM and the “effect on tubulin polymerization” value (bovine tubulin protein; 3.0 µM) is reported as “effective stabilizer of tubulin polymerization”.
For `CC[C@]1(O)C[C@H]2CN(CCc3c([nH]c4ccccc34)[C@@](C(=O)OC)(c3cc4c(cc3OC)N(C=O)[C@H]3[C@@](O)(C(=O)OC)[C@H](OC(C)=O)[C@]5(CC)C=CCN6CC[C@]43[C@@H]65)C2)C1` [VinC, vincristine], the “IC50 ratio” value [1] was 955, the IC50 ([1]; Homo sapiens, A2780 ADR) was 210 nM and the “effect on tubulin polymerization” value (bovine tubulin protein; 3.0 µM) was “suppress tubulin heterodimer polymerization”.
With `Cc1ccc(C(=O)Nc2ccc(S(=O)(=O)O)c3cc(S(=O)(=O)O)cc(S(=O)(=O)O)c23)cc1NC(=O)c1cccc(NC(=O)Nc2cccc(C(=O)Nc3cc(C(=O)Nc4ccc(S(=O)(=O)O)c5cc(S(=O)(=O)O)cc(S(=O)(=O)O)c45)ccc3C)c2)c1` [suramin, reference compound] the “effect on established cords” value ([7]; 100 µM, added at t=96 h) was “complete regression of established cords”.

Source: publication PMC5417661 (Drug Design, Development and Therapy, 2017)
